Screening results: PubChem BioAssay, several laboratories
CSN deneddyl inh – inhibitors of CSN-mediated cullin deneddylation, primary screen, biochemical, fluorescence polarization, uHTS; AID 651999, 2013; Purified CSN, SCF-Nedd8-OG deneddylation; actives 0.38% (n = 360,000); inhibition, % at 12.5 µM;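 active means pattern-corrected inhibition above about 35%, with an unprinted fluorescence ratio check between 0.5 and 1.5, limit read from the data, passing the limit was not always enough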
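Detection – fluorescence polarization · System – HEK293T-derived human Csn5 enzyme · Controls – substrate-only high control, full reaction low control · Timing – 90 min, room temperature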
Myeloid diff 2 – induction of myeloid progenitor differentiation, primary screen, cell-based, flow cytometry, MLPCN library | ER-HoxA9 myeloid progenitors, lysozyme-GFP differentiation | calls only at 10 µM | actives 1% (n = 360,000) | AID 624256, 2012;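 active means normalized GFP-positive differentiation at or above the plate's own cutoff, the solvent-only control mean plus 3 SD; inconclusive means no clear call, values can overlap the other calls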;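 further: cells exposed to compound for four days before flow analysis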
HNF4A DNA FP – change in binding of human HNF4A to DNA, primary screen, biochemical, fluorescence polarization, FITC-DNA; actives 0.3% (n = 360,000); 1 h; activity change, % at 10 µM; AID 1224865, 2016; Hepatocyte nuclear factor 4-alpha (Homo sapiens), P41235; in the data active means activity change above about 30%, passing the limit was not always enough
Target sequence (P41235 whole entry, looked up): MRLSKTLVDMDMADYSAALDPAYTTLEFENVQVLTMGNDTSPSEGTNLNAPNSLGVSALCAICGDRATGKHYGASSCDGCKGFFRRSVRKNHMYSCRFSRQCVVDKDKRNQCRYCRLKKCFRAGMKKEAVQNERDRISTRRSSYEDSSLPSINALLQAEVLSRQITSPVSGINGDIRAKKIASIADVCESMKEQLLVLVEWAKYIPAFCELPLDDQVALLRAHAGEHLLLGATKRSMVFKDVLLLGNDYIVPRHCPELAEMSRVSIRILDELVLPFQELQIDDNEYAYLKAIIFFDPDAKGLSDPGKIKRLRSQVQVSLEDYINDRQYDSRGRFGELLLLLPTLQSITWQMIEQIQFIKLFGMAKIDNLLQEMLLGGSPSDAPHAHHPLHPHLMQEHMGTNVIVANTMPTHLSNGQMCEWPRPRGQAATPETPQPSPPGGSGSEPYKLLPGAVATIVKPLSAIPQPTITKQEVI
Exocytosis inh – LAMP-1 surface exposure blockers, TALL-104 cells – cell-based, flow cytometry, MLPCN library, primary screen. TALL-104 LAMP-1 surface exposure; cells stimulated with thapsigargin and PMA. inhibition, % at 10 µM. actives 0.66% (n = 360,000). AID 651702, 2012;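 active means inhibition above about 55%, limit read from the data; inconclusive means no clear call, values can overlap the other calls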
Of the large screens only hits and unclear results are named; the others gave an inactive call. In the library only some 2.2% were active in any assay of this set; here they are far more common.

COc1ccc(CN2C(=O)C(CC(=O)NCc3cccs3)CC(C(=O)N3CCOCC3)=C2C)cc1 (centres undefined)	none
COc1ccc(OC)c(N(CC(=O)NC2CCCCCC2)S(=O)(=O)c2ccc(C)cc2)c1	none
C/C(CC(=O)Nc1cc(C)ccn1)=N\NC(=O)c1cccc(F)c1	Myeloid diff 2 active
CCc1ccc2nc(SCC(=O)N3CC(=O)Nc4ccccc43)c(C#N)cc2c1	Myeloid diff 2 active
CC1=C(c2ccccc2)CCC1=O	Exocytosis inh 80.5
C[C@@H]1CN([C@@H](C)CO)C(=O)CCCn2nncc2CO[C@@H]1CN(C)C(=O)CCC(F)(F)F	none
CC(C)[C@H](NS(=O)(=O)c1ccccc1)C(=O)OCC(=O)Nc1cccc(S(N)(=O)=O)c1	none
O=C1C(Cl)=C(Nc2ccc(O)cc2)C(=O)c2ccccc21	Myeloid diff 2 inconclusive, Exocytosis inh 70
Cc1cc(C)c(C2=Nn3c(C)nnc3SC2C)cc1C (centres undefined)	none
COc1ccc(S(=O)(=O)N2CCC(C(=O)NC3CC3)CC2)cc1OC	none
CC(C)[C@H](NC(=O)c1ccccc1)C(=O)OCC(=O)c1c(N)n(C)c(=O)n(C)c1=O	none
Cc1ccnc(NC(=O)CCC(=O)N(CC(=O)NCc2ccccc2)Cc2ccc(F)cc2)c1	Myeloid diff 2 active
CC(=O)NC(=S)NNC(=O)C(c1ccccc1)c1ccccc1	CSN deneddyl inh 77
CC(C)c1cccc(-c2csc(C(C)(O)c3ccc(F)c(F)c3)n2)c1 (centres undefined)	none
CC(C)(C)CC(=O)Nc1cc2c3c(c1)CCC(=O)N3CCC2	none
CCCCc1ccc(NC(=O)Nc2cnccn2)cc1	Myeloid diff 2 active
CCc1ccc(N=Nc2ccc(O)c3[nH]cnc23)cc1	Myeloid diff 2 active, HNF4A DNA FP 41.5
O=C(O)c1ccccc1SC1CC(=O)N(c2ccccc2)C1=O (centres undefined)	none
O=c1c2ccccc2nc(/C=C/c2ccc([N+](=O)[O-])o2)n1CCCO	HNF4A DNA FP 74 (no result: Myeloid diff 2)
CCOC(=O)C1CCCN(C(=O)Cn2sc3nc(C)cc(C)c3c2=O)C1 (centres undefined)	Myeloid diff 2 inconclusive, Exocytosis inh 84
CCN(CC)c1ccc(-c2nnc(SCC(=O)Nc3ccccc3C#N)n2-c2ccccc2)cc1	Exocytosis inh 87.8
O=C(NC(=S)Nc1cccnc1)c1cccc(Br)c1	none
CCc1nc2ccc(C(=O)Nc3cccc(NS(C)(=O)=O)c3)cn2c1N(CCC(C)C)CCN(C)C	none
CC(=O)NS(=O)(=O)c1ccc(NC(=O)CC23CC4CC(CC(Br)(C4)C2)C3)cc1	none
N#C/C(=C/c1ccc(-c2ccccc2)o1)c1nc(-c2cccs2)cs1	Myeloid diff 2 active
COC(=O)c1ccc2c(c1)C(C)(C)C(/C=C/c1ccc(OC)c(OC)c1OC)=[N+]2C	Myeloid diff 2 inconclusive
COc1ccc(-c2nn(-c3ccccc3)cc2/C=N/Nc2ccc3ccccc3n2)cc1OC	none
Cc1ccsc1C1CC(=O)Nc2ccccc2S1 (centres undefined)	Myeloid diff 2 active
CC1CC(=O)C2=C(C1)Nc1ccccc1N(C(=O)COc1ccccc1)C2c1ccco1 (centres undefined)	Myeloid diff 2 active
CCN(CC)c1ccc(NC(=O)CSC(=O)c2ccccc2)cc1	Myeloid diff 2 active
CC(=O)OC1CC2(C)C(CCC2(O)C(C)=O)C2CCC3C(Cl)C(=O)CCC3(C)C12 (centres undefined)	none
Cc1ccc(NC2=C(Cl)C(=O)c3ccccc3C2=O)cc1	Exocytosis inh 74
CCc1cc(C(=O)OC)c(NC(=O)CC2Nc3cc(C)c(C)cc3NC2=O)s1 (centres undefined)	HNF4A DNA FP 61
Cc1ccc(NC(=O)COC(=O)CCC(=O)c2cccs2)c(Br)c1	Exocytosis inh 75
CC(=O)c1cccc(NC(=O)CSC(=O)c2ccccc2)c1	none
CCN1/C(=C/c2ccc3ccccc3[n+]2CC)C=Cc2ccccc21	Myeloid diff 2 inconclusive, HNF4A DNA FP 44
CC(C)CCN1C(N(C)C)=NC[C@@H]1C	none
COCCNC(=O)CCc1nnc(Cc2ccc(-c3ccccc3)cc2)o1	CSN deneddyl inh 115
Cc1ccc(CN2C(=O)N/C(=C\c3ccc(N4CCOCC4)cc3)C2=O)cc1	none
CCOC(=O)/C=c1\s/c(=C\c2c(OC)ccc3ccccc23)c(=O)n1CC(=O)NCC1CCCO1 (centres undefined)	Myeloid diff 2 active
CN(C(=O)CSc1nc(C2CC2)n(-c2ccccc2)n1)C1CCS(=O)(=O)C1 (centres undefined)	none
O=C1NC(=S)NC(=O)C1=Cc1ccccc1C(=O)O	none
C/C(CCc1oc2ccccc2c1-c1ccc(C)o1)=N/O	Exocytosis inh 74
CCOc1ccc(CCNC(=O)c2cc(C)nc3ccccc23)cc1OCC	none
c1ccc(-n2cnc3ccccc32)nc1	none
O=S(=O)(c1cccc(Cl)c1)N1CN(CC2CCCO2)c2nc3ccccc3nc21 (centres undefined)	Myeloid diff 2 active
CC(=O)NS(=O)(=O)c1ccc(N=c2ssc3c2-c2cc(C)c(C)cc2NC3(C)C)cc1	none
CCn1c2ccccc2nc2cc3c(cc21)c(Cl)c(=O)c1ccccc13	Myeloid diff 2 inconclusive, Exocytosis inh 118.6
CCOC(=O)Cn1c(=O)c(-c2cc(Br)ccc2N)nc2ccccc21	Myeloid diff 2 active
CCOC(=O)C1CCCN(Cc2nc3ccc([N+](=O)[O-])cc3c(=O)n2-c2ccc(OC)cc2OC)C1 (centres undefined)	HNF4A DNA FP 37
O=C1CN(CC(=O)Nc2cccc(Cl)c2Cl)c2ccccc2N1	Myeloid diff 2 active, HNF4A DNA FP 35.4
COc1cccc(NC(=S)N2CCN(C/C=C/c3ccccc3)CC2)c1	none
CCOc1ccc(NC(=O)COC(=O)COc2cccc3c2OC(C)(C)C3)cc1	none
O=C(CSc1ccccc1F)NNC(=O)c1cncc(Br)c1	none
CCN(CC)C(=O)CSc1nc2ccc(NC(=O)CSc3nnc(COc4ccccc4C)n3C)cc2s1	none
COc1ccc(/C=C2/SC(=O)N(CCNC(=O)C3CC(=O)N(Cc4ccccc4)C3)C2=O)cc1 (centres undefined)	none
CC(=O)c1cccc(NC(=O)CNC(=O)Cc2cccc3ccccc23)c1	none
CCOC(=O)c1c(NC(C)=O)sc2c1CCC(C=NCCCN(CC)CC)=C2Sc1ccccc1	Myeloid diff 2 active
O=C(NC(=S)Nc1cc(Cl)ccc1O)c1cccc(Br)c1	Myeloid diff 2 active
CCOC(=O)c1sc2nc(-c3ccccc3)ccc2c1N	none
CC(C)(C)N1C(=O)Cc2c1nc(N)c1c(N)nc(N3CCCCC3CO)c(C#N)c21 (centres undefined)	CSN deneddyl inh 53
CCOC(=O)c1c(-c2ccc(C)o2)csc1NC(=O)CSc1nncs1	Exocytosis inh 90
COCCCN1C(=O)c2ccc(C(=O)OCC(=O)N(CCC#N)c3cc(C)cc(C)c3)cc2C1=O	none
C/C(CCc1ccccc1)=N\NC(=S)NCCc1ccccc1	Exocytosis inh 91
